Assay results reported in ChEMBL document CHEMBL3352498, “Membrane active phenylalanine conjugated lipophilic norspermidine derivatives with selective antibacterial activity” (J Med Chem, 2014).
≈ marks a conversion by molar mass, not a printed value. Calls of active or inactive are those of the source. The rule behind the calls is not given here.

Experiments:
Staphylococcus aureus [1] = assay: Antimicrobial activity against methicillin-resistant Staphylococcus aureus ATCC 33591 after 24 hrs by broth microdilution method; format: functional
Summary of the method: (§1)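 Broth microdilution per CLSI, 24 h at 37 °C. Inoculum is a 6 h 37 °C culture diluted to ~10^5 CFU/mL (yeast–dextrose broth for MRSA and K. pneumoniae). 50 μL of 2-fold dilutions in water plus 150 μL bacteria. Read by OD600, triplicates, run at least twice. MIC is taken from a sigmoidal fit as the point where OD equals the bacteria-free control.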

Staphylococcus aureus [2] = assay: Antimicrobial activity against Staphylococcus aureus MTCC 737 after 24 hrs by broth microdilution method; format: functional
Summary of the method: (§2)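 Broth microdilution per CLSI: 6 h cultures (37 °C) diluted to ~10^5 CFU/mL; 2-fold serial dilutions in sterile water added to bacteria; 24 h at 37 °C; OD600 read. Triplicates, experiment done at least twice; mean OD vs concentration fitted sigmoidally, MIC taken where OD matched the no-bacteria control. E. coli grown in LB broth, S. aureus in yeast–dextrose broth.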

Enterococcus faecium [3] = assay: Antimicrobial activity against Enterococcus faecium ATCC 19634 after 24 hrs by broth microdilution method; format: functional
[4] = Hemolytic activity in human erythrocytes after 1 hr by spectrophotometry; format: ADME, cell-based, Erythrocyte
Summary of the method: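 Fresh heparinised human erythrocytes suspended to 5 vol % in PBS pH 7.4, mixed with serially diluted compound, 1 h at 37 °C; no-compound and 1 vol % Triton X-100 controls. Supernatant A540 after centrifugation gave % hemolysis; triplicates averaged, sigmoidal fit gave HC50.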

[5] = Critical micelle concentration of the compound; format: ADME
Summary of the method: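 Static light scattering at 90° (excitation and emission 400 nm) on compound dissolved at 500 μg/mL in yeast–dextrose broth at room temperature, measured over successive dilutions; cmc taken from the inflection point where intensity rises steeply then falls after a local maximum.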

Escherichia coli [6] = assay: Antimicrobial activity against Escherichia coli MTCC 443 after 24 hrs by broth microdilution method; format: functional; summary of the method: as §2
Enterococcus faecium [7] = assay: Antimicrobial activity against vancomycin-resistant Enterococcus faecium ATCC 51559 after 24 hrs by broth microdilution method; format: functional; summary of the method: as §1
Klebsiella pneumoniae = assay: Antimicrobial activity against beta-lactam-resistant Klebsiella pneumoniae ATCC 700603 after 24 hrs by broth microdilution method; format: functional; summary of the method: as §1
Staphylococcus aureus [8] = assay: Ratio of MIC for Staphylococcus aureus MTCC 737 after 2 hrs in presence of 50% human plasma to MIC for Staphylococcus aureus MTCC 737 after 2 hrs; format: functional
Summary of the method: (§3)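 Compound mixed 1:1 with fresh human plasma (50% plasma) and held at 37 °C; at 0, 2, 4, 6, 12 and 24 h aliquots were diluted 2-fold in 0.9% saline.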

Escherichia coli [9] = assay: Antimicrobial activity against Escherichia coli MTCC 443 assessed as leakage of K+ at 12 times MIC using PBFI-AM by fluorescence spectroscopy; format: functional, organism-based
Staphylococcus aureus [10] = assay: Ratio of MIC for Staphylococcus aureus MTCC 737 after 4 hrs in presence of 50% human plasma to MIC for Staphylococcus aureus MTCC 737 after 4 hrs; format: functional; summary of the method: as §3
Staphylococcus aureus [11] = assay: Antimicrobial activity against Staphylococcus aureus MTCC 737 assessed as leakage of K+ at 12 times MIC using PBFI-AM by fluorescence spectroscopy; format: functional, organism-based
Staphylococcus aureus [12] = assay: Antimicrobial activity against Staphylococcus aureus MTCC 737 assessed as membrane depolarization at 12 times MIC using DiSC3 by fluorescence spectroscopy; format: functional, organism-based
Summary of the method: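 Mid-log S. aureus washed and resuspended in 5 mM HEPES, 5 mM glucose, 100 mM KCl (1:1:1); 2 μM DiSC3(5) added, 20 min preincubation.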

Staphylococcus aureus [13] = assay: Antimicrobial activity against Staphylococcus aureus MTCC 737 assessed as membrane permeabilization at 12 times MIC by propidium iodide staining method; format: functional, organism-based
Staphylococcus aureus [14] = assay: Bactericidal activity against Staphylococcus aureus MTCC 737 assessed as log reduction in CFU/ml at 6 times MIC by time-kill assay relative to control; format: functional
Escherichia coli [15] = assay: Antimicrobial activity against Escherichia coli MTCC 443 assessed as membrane permeabilization at 12 times MIC by propidium iodide staining method; format: functional, organism-based
Staphylococcus aureus [16] = assay: Antimicrobial activity against Staphylococcus aureus MTCC 737 after 2 hrs by broth microdilution method in presence of 50% human plasma; format: functional, organism-based; summary of the method: as §3
Escherichia coli [17] = assay: Antimicrobial activity against Escherichia coli MTCC 443 assessed as increase in MIC measured after 30 passages by broth microdilution method relative to control; format: functional
[18] = Cytotoxicity against mouse RAW264.7 cells at 16 ug/ml after 1 hr by MTT assay; format: cell-based; conditions: raw264.7, 1 h
Summary of the method: (§4)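 RAW 264.7 cells grown in DMEM with 10% FBS to ~70–80% confluency, exposed to serially diluted compound 1 h at 37 °C, 5% CO2; untreated and Triton X-100 controls. MTT (5 mg/mL) 4 h, formazan dissolved in DMSO, OD 570 nm; viability normalised to controls, triplicates, sigmoidal fit for 50% viability.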

Staphylococcus aureus [19] = assay: Antimicrobial activity against Staphylococcus aureus MTCC 737 assessed as increase in MIC measured after 20 passages by broth microdilution method relative to control; format: functional
Staphylococcus aureus [20] = assay: Ratio of MIC for Staphylococcus aureus MTCC 737 after 4 hrs in presence of 50% human serum to MIC for Staphylococcus aureus MTCC 737 after 4 hrs; format: functional
Summary of the method: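 Compound mixed 1:1 with human serum (50% serum) and held at 37 °C; at 0, 2 and 4 h the mixture was serially 2-fold diluted in 0.9% saline. Activity against S. aureus then tested in triplicate by the standard broth microdilution MIC protocol.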

Escherichia coli [21] = assay: Antimicrobial activity against Escherichia coli MTCC 443 at sub-MIC measured after 30 passages by broth microdilution method; format: functional, organism-based
[22] = Cytotoxicity against mouse RAW264.7 cells after 1 hr by MTT assay; format: cell-based; conditions: raw264.7, 1 h; summary of the method: as §4
Staphylococcus aureus [23] = assay: Bactericidal activity against Staphylococcus aureus MTCC 737 assessed as log reduction in CFU/ml at 6 times MIC at 15 mins by time-kill assay relative to control; format: functional
Staphylococcus aureus [24] = assay: Antimicrobial activity against Staphylococcus aureus MTCC 737 at sub-MIC measured after 20 passages by broth microdilution method; format: functional, organism-based
Staphylococcus aureus [25] = assay: Antimicrobial activity against Staphylococcus aureus MTCC 737 after 4 hrs by broth microdilution method in presence of 50% human plasma; format: functional, organism-based; summary of the method: as §3

Molecule	MIC (Staphylococcus aureus [1]; ATCC 33591, 24 h)	MIC (Staphylococcus aureus [2]; MTCC 737, 24 h)	MIC (Enterococcus faecium [3]; ATCC 19634, 24 h)	HC50 at 1 h [4]	MIC (Escherichia coli [6]; MTCC 443, 24 h)	MIC (Enterococcus faecium [7]; ATCC 51559, 24 h)	MIC (Klebsiella pneumoniae; ATCC 700603, 24 h)	also measured
CCCCCCCCCCCCCCCCCC(=O)N(CCCNC(=O)[C@@H](N)Cc1ccccc1)CCCNC(=O)[C@@H](N)Cc1ccccc1.O=C(O)C(F)(F)F.O=C(O)C(F)(F)F	5.2 µg/mL	11 µg/mL	10 µg/mL	65 µg/mL	248 µg/mL	2.9 µg/mL	87 µg/mL	CMC [5]: 20 µg/mL
CCCCCCCCCCCCCCCC(=O)N(CCCN)CCCN.O=C(O)C(F)(F)F.O=C(O)C(F)(F)F	11 µg/mL	12 µg/mL	2.8 µg/mL	52 µg/mL	14 µg/mL	2.4 µg/mL	65 µg/mL	
N[C@@H](Cc1ccccc1)C(=O)NCCCNCCCNC(=O)[C@@H](N)Cc1ccccc1.O=C(O)C(F)(F)F.O=C(O)C(F)(F)F.O=C(O)C(F)(F)F		> 250 µg/mL	> 250 µg/mL		> 250 µg/mL	> 250 µg/mL	> 250 µg/mL	
CCCCCCCCCCCCCC(=O)N(CCCN)CCCN.O=C(O)C(F)(F)F.O=C(O)C(F)(F)F	15 µg/mL	18 µg/mL	27 µg/mL	72 µg/mL	28 µg/mL	23 µg/mL	47 µg/mL	
N[C@@H](Cc1ccccc1)C(=O)NCCCN(CCCNC(=O)[C@@H](N)Cc1ccccc1)C(=O)[C@@H](N)Cc1ccccc1.O=C(O)C(F)(F)F.O=C(O)C(F)(F)F.O=C(O)C(F)(F)F		> 250 µg/mL	> 250 µg/mL		> 250 µg/mL	> 250 µg/mL	> 250 µg/mL	
CCCCCCCCCCCC(=O)N(CCCNC(=O)[C@@H](N)Cc1ccccc1)CCCNC(=O)[C@@H](N)Cc1ccccc1.O=C(O)C(F)(F)F.O=C(O)C(F)(F)F	3.3 µg/mL	3.6 µg/mL	4 µg/mL	171 µg/mL	10 µg/mL	2.3 µg/mL	8 µg/mL	fold change (FC) (Staphylococcus aureus [8]): 2; Activity (Escherichia coli [9]): Active; fold change (FC) (Staphylococcus aureus [10]): 4; Activity (Staphylococcus aureus [11]): Active; Activity (Staphylococcus aureus [12]): Active; CMC [5]: 40 µg/mL; Activity (Staphylococcus aureus [13]): Active; FC (Staphylococcus aureus [14]): 3; Activity (Escherichia coli [15]): Active
CCCCCCCCCC(=O)N(CCCNC(=O)[C@@H](N)Cc1ccccc1)CCCNC(=O)[C@@H](N)Cc1ccccc1.O=C(O)C(F)(F)F.O=C(O)C(F)(F)F	20 µg/mL	15 µg/mL	29 µg/mL	187 µg/mL	19 µg/mL	14 µg/mL	57 µg/mL	CMC [5]: 156 µg/mL
N[C@@H](Cc1ccccc1)C(=O)NCCCN(CCCNC(=O)[C@@H](N)Cc1ccccc1)C(=O)Cc1cccc2ccccc12.O=C(O)C(F)(F)F.O=C(O)C(F)(F)F		> 250 µg/mL	> 250 µg/mL		> 250 µg/mL	> 250 µg/mL	> 250 µg/mL	
CCCCCCCCCCCC(=O)N(CCCNC(=O)[C@H](N)Cc1ccccc1)CCCNC(=O)[C@H](N)Cc1ccccc1.O=C(O)C(F)(F)F.O=C(O)C(F)(F)F	4.2 µg/mL	3.5 µg/mL	2.8 µg/mL	209 µg/mL	10 µg/mL	2.4 µg/mL	6.5 µg/mL	Activity (Staphylococcus aureus [16]): Active; fold change (FC) (Escherichia coli [17]): 250; Activity (Escherichia coli [9]): Active; Activity (Staphylococcus aureus [11]): Active; Activity (Staphylococcus aureus [12]): Active; CMC [5]: 40 µg/mL; Activity [18]: Non-toxic; fold change (FC) (Staphylococcus aureus [19]): 800; fold change (FC) (Staphylococcus aureus [20]): 2; Activity (Escherichia coli [21]): Active; Activity [22]: Non-toxic; FC (Staphylococcus aureus [23]): 3; Activity (Staphylococcus aureus [24]): Active; Activity (Staphylococcus aureus [13]): Active; FC (Staphylococcus aureus [14]): 3; Activity (Escherichia coli [15]): Active; Activity (Staphylococcus aureus [25]): Active
CCCCCCCCCCCCCC(=O)N(CCCNC(=O)[C@@H](N)Cc1ccccc1)CCCNC(=O)[C@@H](N)Cc1ccccc1.O=C(O)C(F)(F)F.O=C(O)C(F)(F)F	4.1 µg/mL	6 µg/mL	4.5 µg/mL	124 µg/mL	14 µg/mL	2.4 µg/mL	16 µg/mL	
CCCCCCCCCCCCCCCCCC(=O)N(CCCN)CCCN.O=C(O)C(F)(F)F.O=C(O)C(F)(F)F	19 µg/mL	21 µg/mL	21 µg/mL	42 µg/mL	26 µg/mL	11 µg/mL	106 µg/mL	
CN[C@H](CC(C)C)C(=O)N[C@H]1C(=O)N[C@@H](CC(N)=O)C(=O)N[C@H]2C(=O)N[C@H]3C(=O)N[C@H](C(=O)N[C@H](C(=O)O)c4cc(O)cc(O)c4-c4cc3ccc4O)[C@H](O)c3ccc(c(Cl)c3)Oc3cc2cc(c3O[C@@H]2O[C@H](CO)[C@@H](O)[C@H](O)[C@H]2O[C@H]2C[C@](C)(N)[C@H](O)[C@H](C)O2)Oc2ccc(cc2Cl)[C@H]1O [VANCOMYCIN]	0.8 µg/mL (≈ 0.552 µM)	0.8 µg/mL (≈ 0.552 µM)	0.8 µg/mL (≈ 0.552 µM)			> 1000 µg/mL		
CCCCCCCCCCCCCCCC(=O)N(CCCNC(=O)[C@@H](N)Cc1ccccc1)CCCNC(=O)[C@@H](N)Cc1ccccc1.O=C(O)C(F)(F)F.O=C(O)C(F)(F)F	4.6 µg/mL	9 µg/mL	7.6 µg/mL	74 µg/mL	227 µg/mL	2.7 µg/mL	62 µg/mL	
COLISTIN								MIC (Staphylococcus aureus [1]): 68 µg/mL; MIC (Staphylococcus aureus [2]): 25 µg/mL; MIC (Enterococcus faecium [3]): > 250 µg/mL; MIC (Escherichia coli [6]): 0.5 µg/mL; MIC (Enterococcus faecium [7]): > 250 µg/mL; MIC (Klebsiella pneumoniae): 1.5 µg/mL
CCCCCCCCCCCC(=O)N(CCCN)CCCN.O=C(O)C(F)(F)F.O=C(O)C(F)(F)F	53 µg/mL	45 µg/mL	62 µg/mL	107 µg/mL	108 µg/mL	57 µg/mL	163 µg/mL	
CCCCCCCCCC(=O)N(CCCN)CCCN.O=C(O)C(F)(F)F.O=C(O)C(F)(F)F	137 µg/mL	240 µg/mL	> 250 µg/mL	> 500 µg/mL	231 µg/mL	250 µg/mL	> 250 µg/mL	
